{
  "source": "paper PMC3258117",
  "about": "(Journal of Medicinal Chemistry, 2011)",
  "key": {"[1]": {"test": "Reduction potential by cyclic voltammetry", "type": "physicochemical", "conditions": "cyclic voltammetry relative to Ag/AgCl", "in_short": "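Half-wave reduction potentials (E1/2) measured by cyclic voltammetry against an Ag/AgCl reference electrode, using a carbon mesh working electrode and a Pt wire counter electrode. The supporting electrolyte was 0.1M tetrabutylammonium hexafluorophosphate (TBAPF6).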"}, "[2]": {"test_system": "T. cruzi Tulahuen C4 amastigotes", "test": "In vitro growth inhibition of T. cruzi amastigotes in infected L6 myoblasts", "type": "cell-based, Trypanosoma cruzi", "conditions": "for fold increase of T. cruzi IC50 compared to the nitro-containing analog: non-nitro triazoles 19 and 31 versus 17 and 29; for activity designation against T. cruzi: classes by IC50 criteria of b15"}, "[3]": {"conditions": "15 mg/kg given i.p. for 30 days; cited from earlier work"}, "[4]": {"test_system": "T. cruzi", "conditions": "2 mg/kg/day for 50 days, mice, acute phase of infection; cited from earlier work"}, "[5]": {"conditions": "cited from earlier work"}, "[6]": {"test_system": "T.b. rhodesiense STIB 900 trypomastigotes", "test": "In vitro growth inhibition of T. b. rhodesiense bloodstream form trypomastigotes", "type": "cell-based, Trypanosoma brucei rhodesiense", "conditions": "for activity designation against T.b. rhodesiense: classes by IC50 criteria of b15"}, "[7]": {"test_system": "L. donovani MHOM-ET-67/L82 axenic amastigotes", "test": "In vitro growth inhibition of axenically cultured L. donovani amastigotes", "type": "cell-based, Leishmania donovani", "conditions": "SI = IC50 in L6 cells / IC50 in parasites"}, "[8]": {"test_system": "L6 cells (rat skeletal myoblasts)", "test": "Cytotoxicity assessment using L6 cells", "type": "cell-based", "conditions": "read-out: Cytotox. L6 IC-50"}, "[9]": {"conditions": "SI = IC50 in L6 cells / IC50 in parasites"}},
  "note": "Like-named read-outs stand apart in the source and are kept apart here.",
  "data": [
    {"compound": "Cl.O=[N+]([O-])c1nccn1CCCNc1nc(-c2ccccc2)nc2ccccc12", "note": "[Compound 8, N-[3-(2-Nitro-1H-imidazol-1-yl)propyl]-2-phenylquinazolin-4-amine hydrochloride]", "values": [
      {"measurement": "E1/2 reduction potential", "setting": "[1]; in DMSO", "result": -1.03, "unit": "V"}
    ]},
    {"compound": "Cl.Cl.O=[N+]([O-])c1ncn(CCCCN2CCN(Cc3ccc(C(F)(F)F)cc3)CC2)n1", "note": "[Compound 41, 1-[4-(3-Nitro-1H-1,2,4-triazol-1-yl)butyl]-4-{[4-(trifluoromethyl)phenyl]methyl}piperazine dihydrochloride]", "values": [
      {"measurement": "E1/2 reduction potential", "setting": "[1]; in DMSO", "result": -1.04, "unit": "V"}
    ]},
    {"compound": "Cl.FC(F)(F)c1cc(CNCCCCn2cncn2)cc(C(F)(F)F)c1", "note": "[Compound 31, {[3,5-bis(Trifluoromethyl)phenyl]methyl}[4-(1H-1,2,4-triazol-1-yl)butyl]amine hydrochloride]", "values": [
      {"measurement": "fold increase of T. cruzi IC50 compared to the nitro-containing analog", "setting": "[2]", "result": 730, "unit": "fold"}
    ]},
    {"compound": "Cl.O=[N+]([O-])c1ncn(CCCNc2c3ccccc3nc3ccccc23)n1", "note": "[Compound 1, 9-[(3-nitro-1H-1,2,4-triazolyl)-propylamino]acridine hydrochloride]", "values": [
      {"measurement": "toxicity in vivo", "setting": "[3]", "result": "demonstrated toxicity"},
      {"measurement": "fraction of cures", "setting": "[4]", "result": 20, "unit": "%"},
      {"measurement": "peripheral parasite levels", "setting": "[4]", "result": "rapid and persistent drop"}
    ]},
    {"compound": "CC1CS(=O)(=O)CCN1/N=C/c1ccc([N+](=O)[O-])o1", "note": "(centres unmarked) [Nifurtimox, 4-(5-nitrofurfurylidenamino)-3-methylthio-morpholine-1,1-dioxide]", "values": [
      {"measurement": "E1/2 reduction potential", "setting": "[5]", "result": -0.88, "unit": "V"}
    ]},
    {"compound": "Cl.O=[N+]([O-])c1ncn(CCCCNc2ccnc3cc(Cl)ccc23)n1", "note": "[Compound 17, 7-Chloro-N-[4-(3-nitro-1H-1,2,4-triazol-1-yl)butyl]quinolin-4-amine hydrochloride]", "values": [
      {"measurement": "activity designation against T.b. rhodesiense", "setting": "[6]", "result": "active"},
      {"measurement": "E1/2 reduction potential", "setting": "[1]; in CH3CN", "result": -1.18, "unit": "V"}
    ]},
    {"compound": "Cl.Cl.O=[N+]([O-])c1ncn(CCCN2CCN(c3ccc(C(F)(F)F)cc3)CC2)n1", "note": "[Compound 42, 1-[3-(3-Nitro-1H-1,2,4-triazol-1-yl)propyl]-4-[4-(trifluoromethyl)phenyl]piperazine dihydrochloride]", "values": [
      {"measurement": "fold increased antichagasic activity compared to 40 and 41", "setting": "[2]; T. cruzi in vitro", "result": "about 10 fold"}
    ]},
    {"compound": "Cl.O=[N+]([O-])c1ncn(CCCNCc2cc(C(F)(F)F)cc(C(F)(F)F)c2)n1", "note": "[Compound 29, {[3,5-bis(Trifluoromethyl)phenyl]methyl}[3-(3-nitro-1H-1,2,4-triazol-1-yl)propyl]amine hydrochloride]", "values": [
      {"measurement": "activity designation against T. cruzi", "setting": "[2]", "result": "active"},
      {"measurement": "E1/2 reduction potential", "setting": "[1]; in DMSO", "result": -1.07, "unit": "V"}
    ]},
    {"compound": "Cl.O=[N+]([O-])c1ncn(CCCNc2nc(-c3ccccc3)nc3ccccc23)n1", "note": "[Compound 20, N-[3-(3-Nitro-1H-1,2,4-triazol-1-yl)propyl]-2-phenyl-quinazolin-4-amine hydrochloride]", "values": [
      {"measurement": "E1/2 reduction potential", "setting": "[1]; in DMSO", "result": -1.04, "unit": "V"}
    ]},
    {"compound": "6-Methyl-4-N-[3-(2-nitro-1H-1,2,4-triazol-1-yl)propyl]-pyrimidin-2,4-diamine hydrochloride [Compound 22]", "values": [
      {"measurement": "T. cruzi SI", "setting": "[2]; [9]", "result": ">8"},
      {"measurement": "activity designation against T. cruzi", "setting": "[2]", "result": "moderately active (IC50 = 4.0-60 μM)"},
      {"measurement": "T.b.rhodesiense SI", "setting": "[6]; [9]", "result": ">131"},
      {"measurement": "L. donovani axen. SI", "setting": "[7]", "result": "∼3"},
      {"measurement": "IC50", "setting": "[8]", "result": "> 286", "unit": "µM"}
    ]},
    {"compound": "Cl.Clc1ccc2c(NCCCCn3cncn3)ccnc2c1", "note": "[Compound 19, 7-Chloro-N-[4-(1H-1,2,4-triazol-1-yl)butyl]quinolin-4-amine]", "values": [
      {"measurement": "fold increase of T. cruzi IC50 compared to the nitro-containing analog", "setting": "[2]", "result": 658, "unit": "fold"},
      {"measurement": "L. donovani axen. SI", "setting": "[7]", "result": "∼1"}
    ]},
    {"compound": "Cl.O=[N+]([O-])c1nccn1CCCNCc1cc(C(F)(F)F)cc(C(F)(F)F)c1", "note": "[Compound 26]", "values": [
      {"measurement": "L. donovani axen. SI", "setting": "[7]", "result": "∼2"}
    ]},
    {"compound": "Cl.O=[N+]([O-])c1ncn(CCCNCc2ccc(C(F)(F)F)cc2)n1", "note": "[Compound 37, [3-(3-Nitro-1H-1,2,4-triazol-1-yl)propyl]({[4-(trifluoromethyl)phenyl]methyl})amine hydrochloride]", "values": [
      {"measurement": "activity designation against T. cruzi", "setting": "[2]", "result": "active"}
    ]},
    {"compound": "Cc1cc(NCCCn2ccnc2[N+](=O)[O-])nc(N)n1.Cl", "note": "[Compound 11, 6-Methyl-4-N-[3-(2-nitro-1H-imidazol-1-yl)propyl]-pyrimidin-2,4-diamine hydrochloride]", "values": [
      {"measurement": "L. donovani axen. SI", "setting": "[7]", "result": "∼3"}
    ]},
    {"compound": "Cl.Cl.O=[N+]([O-])c1ncn(CCCN2CCN(Cc3ccc(C(F)(F)F)cc3)CC2)n1", "note": "[Compound 40, 1-[3-(3-Nitro-1H-1,2,4-triazol-1-yl)propyl]-4-{[4-(trifluoromethyl)phenyl]methyl}piperazine dihydrochloride]", "values": [
      {"measurement": "SI", "setting": "[2]; Table 2, T. cruzi, IC50 in L6 cells / IC50 in parasites", "result": ">562"}
    ]},
    {"compound": "Cl.Cl.O=[N+]([O-])c1nccn1CCCN1CCN(Cc2ccc(C(F)(F)F)cc2)CC1", "note": "[Compound 39, 1-[3-(2-Nitro-1H-imidazol-1-yl)propyl]-4-{[4-(trifluoromethyl)phenyl]methyl}piperazine dihydrochloride]", "values": [
      {"measurement": "L. donovani axen. SI", "setting": "[7]", "result": "∼1"}
    ]},
    {"compound": "Cl.O=[N+]([O-])c1ncn(CCCN(Cc2ccc(C(F)(F)F)cc2)Cc2ccc(C(F)(F)F)cc2)n1", "note": "[Compound 38, [3-(3-Nitro-1H-1,2,4-triazol-1-yl)propyl]bis({[4-(trifluoromethyl)phenyl]methyl})amine hydrochloride]", "values": [
      {"measurement": "activity designation against T. cruzi", "setting": "[2]", "result": "active"},
      {"measurement": "activity designation against T.b. rhodesiense", "setting": "[6]", "result": "active"},
      {"measurement": "E1/2 reduction potential", "setting": "[1]; in DMSO", "result": -1.06, "unit": "V"}
    ]},
    {"compound": "O=C1C(Cl)=C(NCCCn2cnc([N+](=O)[O-])n2)C(=O)c2ccccc21", "note": "[Compound 25, 2-Chloro-3-{[3-(3-nitro-1H-1,2,4-triazol-1-yl)propyl]amino}-1,4-dihydronaphthalene-1,4-dione]", "values": [
      {"measurement": "fold greater effect on T. cruzi growth than 2-nitroimidazole counterpart", "setting": "[2]; 3-nitrotriazole versus its 2-nitroimidazole analog", "result": 2, "unit": "fold"}
    ]}
  ]
}
